# STAT1 inh = reduces IFN-gamma driven STAT1 reporter signal; inhibition, % at 5.5 µM; 200,000 tested, 0.35% active; NIH 3T3 STAT1-luciferase reporter, luminescence; AID 920;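 active means inhibition above a set limit, the mean inhibition across all tested compounds plus 3 SD, cut at about 34% in these data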;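 further: 0% = IFN-gamma with DMSO and 100% = IFN-gamma with 300 µM nifuroxazide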
# zVAD death inh = blocks zVAD induced death of L929 cells. viability rescue, % at 10 µM. L929 zVAD necroptosis rescue, ATP luminescence, 24 h; with zVAD 60 µM. 220,000 tested, 0.38% active. AID 1377;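 active means activation, scaled between plate controls, above about 75%, limit read from the data; inactive means activation under that limit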;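 further: 0% = zVAD with DMSO and 100% = DMSO alone without zVAD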
# STAT3 act = increases IL-6 driven STAT3 reporter signal. U3A cells, IL-6 STAT3-luciferase reporter, luminescence; 100% = signal with IL-6 EC80 alone. activation (% of control), % at 5.6 µM. 190,000 tested, 0.91% active. AID 871;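 active means activation above the screen-wide mean of compound activation plus 3 SD, cut at about 130% in these data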;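 further: 0% = background luminescence of wells with medium and substrate only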
#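 System – human U3A cells carrying STAT3-luciferase construct · Probe or stimulus – Interleukin-6, 33 ng/mL · Schedule – compound 1 h, then IL-6 6 h at 37 °C · Signal – luminescence from STAT3-driven luciferase reporter · Evaluation – percent of IL-6-only median luminescence · Benchmarks – IL-6-only high control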
# STAT3 inh = inhibitors of IL-6 induced STAT3 signaling. U3A cells, IL-6 STAT3-luciferase reporter, luminescence; host cell line lacks STAT1. inhibition, % at 5.5 µM. 190,000 tested, 0.89% active. AID 862;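 active means inhibition above the mean inhibition across all screened compounds plus 3 SD, cut at about 44% in these data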;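 further: 0% = DMSO only wells and 100% = 100 µM nifuroxazide control wells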
# TNF necrop inh = inhibitors of TNF-alpha induced necroptosis in Jurkat FADD-/- cells | Jurkat FADD-/- TNF necroptosis rescue, ATP luminescence, 24 h; 0 = TNF only, 100 = no-TNF cells | activation (protection from cell death), % at 10 µM | 220,000 tested, 0.068% active;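 active means activation, meaning protection from cell death, of at least 50% relative to plate controls; inactive means activation below 50%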;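 further: necroptosis triggered by 40 ng/mL TNF-alpha added together with compound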
# * hit, by the source's call; . = no result given. The list is not random: actives were taken first. Their share in the collection is about 2.1%.
SMILES,STAT1 inh,zVAD death inh,STAT3 act,STAT3 inh,TNF necrop inh
Cc1ccc2cc(C#N)c(NCc3ccccc3)nc2c1,-2,0,93,10,1
CCN1CCN(C(=O)Cn2ncc3ccsc3c2=O)CC1,-8,0,97,9,-1
O=c1cc[nH]c2ccc([N+](=O)[O-])cc12,-15,3,119,-18,0
CNC(=O)COC(=O)c1ccc(NC(=O)CC#N)cc1,8,1,99,0,-1
O=C(NC1CCCCC1)C(c1ccc2ncccc2c1)N(Cc1ccccc1)C(=O)c1cccs1 (centres undefined),36*,0,113,-4,-3
Nc1nc2nc(SCC(=O)N3CCCc4ccccc43)[nH]c2c(=O)[nH]1,-2,0,100,2,-1
Cc1cccc(NC(=O)c2c(O)c3cccc4c3n(c2=O)CC4)c1,-1,2,158*,-70,0
CCOC(=O)c1[nH]c(C(=O)O)c(CCC(=O)OC)c1C,9,1,100,5,0
CN(C)c1ccc(/C=C/c2ccc3c4ccccc4ccc3[n+]2-c2ccccc2)cc1,46*,9,35,81*,-18
Cc1cccc(Cn2c(=O)c3c(nc4n3CCN4Cc3ccco3)n(C)c2=O)c1,4,2,104,2,1
c1cc2c(cc1C1=NNC(=NC3CC3)SC1)OCCO2,94*,0,10,108*,-10
COC(=O)c1sc(S(=O)(=O)N2CCC(C(=O)O)CC2)c(C(=O)OC)c1C,5,83*,92,16,0
O=C(NC(=S)Nc1nc2ccccc2s1)c1cccs1,-37,0,151*,-66,1
Cc1cc(C(=O)COC(=O)c2ccc[nH]c2=O)c(C)n1C,-11,1,103,-1,0
Cc1ccc(C)c2[nH]c(=O)c(C(c3nnnn3C(C)(C)C)N3CC=C(c4ccc(F)cc4)CC3)cc12 (centres undefined),35*,0,106,-10,4
O=CN(/C=C1\Sc2ccccc2C1=O)Cc1ccccc1,-18,0,126,-26,-13
CCC(C)C(=O)N1CCc2cc(-c3csc(N)n3)ccc21 (centres undefined),-35,0,81,28,-7
O=c1oc(-c2cccnc2)nc2ccccc12,3,0,101,0,-1
CC1CC(C)CN(C(=O)CSc2nnc(-c3ccc(Cl)cc3)o2)C1 (centres undefined),-10,83*,101,8,2
Cc1cc(/C=C2/SC(=S)N(c3cccc(Cl)c3)C2=O)c(C)n1-c1cccnc1,19,0,44,67*,-18
Cc1c(Cl)ccc2c(C(=O)NCCN3CCCCC3)cc(-c3ccccn3)nc12,-20,35,134*,-42,-5
CCc1ccc(NC(=O)c2cnn3ccccc23)cc1,78*,21,22,98*,0
CCN1C=CC(=C2C(=O)c3ccccc3C2=O)C=C1,88*,37,12,109*,-2
O=C(NCCN1CCN(c2ccccc2F)CC1)C1CCCN(S(=O)(=O)c2cnc[nH]2)C1 (centres undefined),0,1,97,8,1
Nc1ccc(-c2nc3cc(N)ccc3n2CCO)cc1,.,0,.,.,0
SMILES,STAT1 inh,zVAD death inh,STAT3 act,STAT3 inh,TNF necrop inh
CCc1cc(C(=O)Nc2ccc(C)cc2Br)cs1,-45,.,144*,-48,0
O=C(Nc1cc2nn(-c3ccccc3)nc2cc1Cl)c1ccco1,-36,0,145*,-43,0
Nc1nc(-c2c[nH]c3ccccc23)cs1,7,0,104,1,-7
Cc1cc(CNC(=O)Cc2ccccc2)c2ccccc2n1,-23,2,99,4,0
CC(C)c1ccc(-c2nc(N3CCCC3)nc3n[nH]c(N)c23)cc1,-4,40,106,-1,1
Clc1ccc(Nc2ncnc3c2cnn3-c2ccccc2)cc1,-25,5,96,4,3
Cc1cc(C)cc(N(C(=O)CNC(=O)c2cccs2)C(C(=O)NC2CCCC2)c2cccnc2)c1 (centres undefined),36*,0,95,12,-4
CCc1ccc(-c2cc(C(=O)Nn3cnnc3)c3ccccc3n2)cc1,64*,-3,32,82*,-7
Cn1c(Cl)c(C(=O)Nc2ccccc2)c2ccccc21,1,1,158*,-72,-3
NC(=O)NC1CCCc2c1[nH]c1ccc(Cl)cc21 (centres undefined),4,2,96,5,3
Fc1ccc(OCc2nc(-c3ccc(Br)o3)no2)c(F)c1,-5,-1,107,-4,6

# Assay outcomes (PubChem)
